Usually inhibition stands for how much of the control response was suppressed. A low value points to little suppression. As a reminder, the GI50 is the concentration giving 50% growth inhibition. What is called IC50 is the concentration at which inhibition is half-maximal. A higher IC50 goes with lower potency.

Data on 30 molecules can be found in ChEMBL document CHEMBL1177770, “A rapid synthesis of lavendustin-mimetic small molecules by click fragment assembly” (Bioorg Med Chem Lett, 2010).

In experiment [1] the test system is CCRF-CEM. The experiment in a line: Growth inhibition of human CCRF-CEM cells at 10 uM after 2 days by MTT assay. Type of experiment: functional. The settings on record: 48 h. (Tetrazolium dyes change colour on reduction, which living cells bring about.)
In experiment [2] the test system is HCT-116. The experiment in a line: Growth inhibition of human HCT116 cells at 10 uM after 2 days by MTT assay. The settings on record: HCT-116, 48 h. Type of experiment: functional.
The test system of experiment [3] is HCT-116. The experiment in a line: Growth inhibition of human HCT116 cells after 2 days by MTT assay. Type of experiment: functional. The settings on record: HCT-116, 48 h. The procedure, abridged: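 HCT116 colorectal carcinoma cells from KCLB/ATCC were grown in RPMI 1640/DMEM with 10% heat-inactivated FBS at 37 °C and 5% CO₂. Cells were seeded at 5 × 10⁴ cells/ml and exposed in duplicate to a range of concentrations for two days. MTT dye was added for up to 4 h at 37 °C, formazan was solubilized overnight at room temperature, and A570 gave GI₅₀.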

Experiment [4] relates to CCRF-CEM. The experiment in a line: Growth inhibition of human CCRF-CEM cells after 2 days by MTT assay. The settings on record: 48 h. Type of experiment: functional.
For the next experiment, the system named is HaCaT. The experiment in a line: Cytotoxicity against human HaCaT cells.

As for `COc1ccc(OC)c(-c2cn(-c3ccc(O)c(C(=O)O)c3)nn2)c1`, 10 µM produced 9% inhibition in the experiment with CCRF-CEM [1].
Consider `COC(=O)c1cc(-n2cc(-c3cc(OC)ccc3OC)nn2)ccc1O`, for which the inhibition at 10 µM with HCT-116 [2] was 6%; in the experiment with CCRF-CEM [1], 3%.
In the same order, the values of `O=C(OCCCc1ccccc1)c1cc(-n2cc(-c3cccc(O)c3)nn2)ccc1O` are 11% and 9%.
On to `COc1ccc(OC)c(-c2cn(-c3ccc(O)c(C(=O)OCCCc4ccccc4)c3)nn2)c1`, for which the results for the inhibition at 10 µM in the experiment with HCT-116 [2] and in the experiment with CCRF-CEM [1] were 13% and 5%, respectively.
On the same counts, the results for `COc1cc(OC)cc(-c2cn(-c3ccc(O)c(C(=O)O)c3)nn2)c1` are 2% and 9%.
Consider `COc1ccc(-c2cn(-c3ccc(O)c(C(=O)O)c3)nn2)cc1`, for which the inhibition at 10 µM in the experiment on HCT-116 [2] came out at 8%; with CCRF-CEM [1], 9%.
In the case of `COC(=O)c1cc(-n2cc(-c3cc(O)ccc3O)nn2)ccc1O`, the GI50 is above 100 µM in the experiment on HCT-116 [3] and 13.9 µM in the experiment on CCRF-CEM [4]. Moreover, the inhibition at 10 µM in the experiment with HCT-116 [2] amounted to 15%; in the experiment on CCRF-CEM [1], 52%.
In the same order, the values of `COc1ccc(OC)c(-c2cn(-c3ccc(O)c(C(=O)NCCc4ccc(F)cc4)c3)nn2)c1` are 13.6 µM, 22.9 µM, 44% and 35%.
Take `O=C(Nc1cccc(C(F)(F)F)c1)c1cc(-n2cc(-c3cccc(O)c3)nn2)ccc1O`: the inhibition at 10 µM with HCT-116 [2] worked out at 25%; in the experiment with CCRF-CEM [1], 13%.
In the same order, the values of `O=C(O)c1cc(-n2cc(-c3cccc(O)c3)nn2)ccc1O` are 5% and 3%.
For the molecule `COc1ccccc1-c1cn(-c2ccc(O)c(C(=O)OCCCc3ccccc3)c2)nn1`, the values for the inhibition at 10 µM in the experiment on HCT-116 [2] and in the experiment on CCRF-CEM [1] were 7% and 4%, respectively.
Regarding `COC(=O)c1cc(-n2cc(-c3ccccc3OC)nn2)ccc1O`, the inhibition at 10 µM with HCT-116 [2] was 8%; with CCRF-CEM [1], 6%.
On to `COc1ccccc1-c1cn(-c2ccc(O)c(C(=O)Nc3cccc(C(F)(F)F)c3)c2)nn1`, for which the values for the GI50 in the experiment with HCT-116 [3] and in the experiment on CCRF-CEM [4] were 7.92 µM and 10.5 µM, respectively. Further, the inhibition at 10 µM was determined as 61% in the experiment with HCT-116 [2] and 65% in the experiment with CCRF-CEM [1].
For the molecule `COc1ccccc1-c1cn(-c2ccc(O)c(C(=O)NCCc3ccc(F)cc3)c2)nn1`, the inhibition at 10 µM with HCT-116 [2] worked out at 23%; in the experiment with CCRF-CEM [1], 11%.
In the same order, the values of `COC(=O)c1cc(-n2cc(-c3ccc(OC)cc3)nn2)ccc1O` are 6% and 16%.
On the same counts, the results for `COc1cc(OC)cc(-c2cn(-c3ccc(O)c(C(=O)OCCCc4ccccc4)c3)nn2)c1` are 19% and 8%.
On the same counts, the results for `COC(=O)c1cc(-n2cc(-c3cc(OC)cc(OC)c3)nn2)ccc1O` are 3% and 3%.
Regarding `COc1ccc(OC)c(-c2cn(-c3ccc(O)c(C(=O)Nc4cccc(C(F)(F)F)c4)c3)nn2)c1`, the GI50 is 12.9 µM in the experiment with HCT-116 [3] and above 100 µM in the experiment on CCRF-CEM [4]. Moreover, the inhibition at 10 µM in the experiment with HCT-116 [2] is 46%; with CCRF-CEM [1] it was 15%.
`O=C(OCCCc1ccccc1)c1cc(-n2cc(-c3cc(O)ccc3O)nn2)ccc1O`: the 50% growth inhibitory concentration (GI50) with HCT-116 [3] was 20.4 µM; in the experiment with CCRF-CEM [4] it was 0.93 µM. The inhibition at 10 µM with HCT-116 [2] amounted to 39%; in the experiment on CCRF-CEM [1], 81%.
`O=C(NCCc1ccc(F)cc1)c1cc(-n2cc(-c3cccc(O)c3)nn2)ccc1O`: the results for the GI50 in the experiment on HCT-116 [3] and with CCRF-CEM [4] were above 100 µM and 22.8 µM, respectively. Further, in the experiment with CCRF-CEM [1], at 10 µM the inhibition was 35%.
As for `COc1ccccc1-c1cn(-c2ccc(O)c(C(=O)O)c2)nn1`, the results for the inhibition at 10 µM with HCT-116 [2] and with CCRF-CEM [1] were 4% and 9%, respectively.
For the molecule `COc1ccc(-c2cn(-c3ccc(O)c(C(=O)Nc4cccc(C(F)(F)F)c4)c3)nn2)cc1`, the inhibition at 10 µM in the experiment on HCT-116 [2] worked out at 9%; in the experiment with CCRF-CEM [1], 12%.
Turning to `COc1ccc(-c2cn(-c3ccc(O)c(C(=O)NCCc4ccc(F)cc4)c3)nn2)cc1`, the GI50 with HCT-116 [3] is 12.5 µM; in the experiment on CCRF-CEM [4], above 100 µM. For the same molecule, the inhibition at 10 µM in the experiment on HCT-116 [2] turned out to be 62%; with CCRF-CEM [1] it was 21%.
As for `COc1cc(OC)cc(-c2cn(-c3ccc(O)c(C(=O)NCCc4ccc(F)cc4)c3)nn2)c1`, the concentration for 50% growth inhibition (GI50) in the experiment on HCT-116 [3] is 16.1 µM; in the experiment with CCRF-CEM [4], above 100 µM. Further, the inhibition at 10 µM with HCT-116 [2] worked out at 43%; in the experiment with CCRF-CEM [1] it was 35%.
For `O=C(O)c1cc(NCc2cc(O)ccc2O)ccc1O` [LAVENDUSTIN C], the IC50 in the experiment on HaCaT was above 100 µM.
For the molecule `COc1ccc(-c2cn(-c3ccc(O)c(C(=O)OCCCc4ccccc4)c3)nn2)cc1`, the inhibition at 10 µM came out at 12% with HCT-116 [2] and 5% in the experiment with CCRF-CEM [1].
For `COc1cc(OC)cc(-c2cn(-c3ccc(O)c(C(=O)Nc4cccc(C(F)(F)F)c4)c3)nn2)c1`, the concentration for 50% growth inhibition (GI50) with HCT-116 [3] came out at 4.37 µM; with CCRF-CEM [4], 6.41 µM. Further, the inhibition at 10 µM with HCT-116 [2] amounted to 62%; in the experiment on CCRF-CEM [1] it was 73%.
For `O=C(NCCc1ccc(F)cc1)c1cc(-n2cc(-c3cc(O)ccc3O)nn2)ccc1O`, the inhibition at 10 µM came to 18% with HCT-116 [2] and 15% with CCRF-CEM [1].
Consider `COC(=O)c1cc(-n2cc(-c3cccc(O)c3)nn2)ccc1O`, for which the inhibition at 10 µM was determined as 6% with HCT-116 [2] and 5% in the experiment with CCRF-CEM [1].
`COc1cccc2c1C(=O)c1c(O)c3c(c(O)c1C2=O)C[C@@](O)(C(=O)CO)C[C@@H]3O[C@H]1C[C@H](N)[C@H](O)[C@H](C)O1` [DOXORUBICIN]: the GI50 in the experiment with HCT-116 [3] was 0.4 µM; with CCRF-CEM [4], 0.02 µM.
